Reference: ChEMBL document CHEMBL3526056, “Characterization of in vitro glucuronidation clearance of a range of drugs in human kidney microsomes: comparison with liver and intestinal glucuronidation and impact of albumin” (Drug Metab Dispos, 2012)

Columns and labels:
[1] = Fraction unbound in human intestinal microsomes at 1 uM after 30 to 60 mins by LC-MS/MS analysis; format: ADME, Intestine, Microsome
Liver microsome [2] = experiment: Unbound intrinsic glucuronidation clearance in human liver microsomes at 1 uM after 30 to 60 mins by LC-MS/MS analysis in presence of UDP-glucuronosyltransferase and 1% bovine serum albumin; format: ADME
[3] = Clearance in iv dosed human; format: ADME, organism-based; conditions: in vivo
Liver microsome [4] = experiment: Fraction metabolized glucuronidation in human liver microsomes in presence of UDP-glucuronosyltransferase; format: ADME
Liver microsome [5] = experiment: Fraction unbound in human liver microsomes at 1 uM after 30 to 60 mins by LC-MS/MS analysis in presence of 1% bovine serum albumin; format: ADME; conditions: microsomes, 1 µM
[6] = Drug metabolism in human kidney microsomes assessed as UGT1A9/2B7-mediated unbound intrinsic glucuronidation clearance at 1 uM after 30 to 60 mins by LC-MS/MS analysis in presence of 1% bovine serum albumin; format: ADME
[7] = Fraction unbound in human liver microsomes at 1 uM after 30 to 60 mins by LC-MS/MS analysis; format: ADME
[8] = Renal clearance in human; format: ADME, organism-based, Kidney; conditions: in vivo
[9] = Unbound intrinsic glucuronidation clearance in human intestinal microsomes at 1 uM after 30 to 60 mins by LC-MS/MS analysis in presence of UDP-glucuronosyltransferase; format: ADME, Intestine, Microsome
Summary of the method: (§1)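 Alamethicin-activated pooled microsomes (HLM 150 donors; HKM 8; HIM 18). Drug at 1 μM final, preincubated 5 min at 37°C in 0.1 M phosphate pH 7.1 with 3.45 mM MgCl2, 1.15 mM EDTA, 115 μM saccharic acid lactone. Started with […] cofactor (5 mM final), 30–60 min. Cofactor-free controls. Parent depletion by LC-MS/MS, single-exponential k. Corrected by HLM-dialysis fu,inc. Duplicates; n=3 (HIM n=1).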

[10] = Drug metabolism in human intestinal microsomes assessed as UGT1A9/2B7-mediated unbound intrinsic glucuronidation clearance at 1 uM after 30 to 60 mins by LC-MS/MS analysis; format: ADME, Intestine
[11] = Drug metabolism in human intestinal microsomes assessed as UGT1A9/2B7-mediated unbound intrinsic glucuronidation clearance at 1 uM after 30 to 60 mins by LC-MS/MS analysis in presence of 1% bovine serum albumin; format: ADME, Intestine
[12] = Unbound intrinsic glucuronidation clearance in human kidney microsomes at 1 uM after 30 to 60 mins by LC-MS/MS analysis in presence of UDP-glucuronosyltransferase; format: ADME, microsome; summary of the method: as §1
[13] = Fraction unbound in human kidney microsomes at 1 uM after 30 to 60 mins by LC-MS/MS analysis; format: ADME
Liver microsome [14] = experiment: Fraction metabolized glucuronidation in human liver microsomes in presence of UDP-glucuronosyltransferase and bovine serum albumin; format: ADME
[15] = Drug metabolism in human liver microsomes assessed as UGT1A9/2B7-mediated unbound intrinsic glucuronidation clearance at 1 uM after 30 to 60 mins by LC-MS/MS analysis; format: ADME
[16] = Unbound intrinsic glucuronidation clearance in human intestinal microsomes at 1 uM after 30 to 60 mins by LC-MS/MS analysis in presence of UDP-glucuronosyltransferase and 1% bovine serum albumin; format: ADME, Intestine, Microsome
[17] = Unbound intrinsic glucuronidation clearance in human kidney microsomes at 1 uM after 30 to 60 mins by LC-MS/MS analysis in presence of UDP-glucuronosyltransferase and 1% bovine serum albumin; format: ADME, microsome
[18] = Drug metabolism in human kidney microsomes assessed as UGT1A9/2B7-mediated unbound intrinsic glucuronidation clearance at 1 uM after 30 to 60 mins by LC-MS/MS analysis; format: ADME
[19] = Drug metabolism in human liver microsomes assessed as UGT1A9/2B7-mediated unbound intrinsic glucuronidation clearance at 1 uM after 30 to 60 mins by LC-MS/MS analysis in presence of 1% bovine serum albumin; format: ADME
Liver microsome [20] = experiment: Unbound intrinsic glucuronidation clearance in human liver microsomes at 1 uM after 30 to 60 mins by LC-MS/MS analysis in presence of UDP-glucuronosyltransferase; format: ADME; summary of the method: as §1
[21] = target: T1, UDP-glucuronosyltransferase 1A1 (Homo sapiens, UniProt P22309); experiment: Ratio of UGT1A1-mediated unbound intrinsic glucuronidation clearance in human kidney microsomes to UGT1A1-mediated unbound intrinsic glucuronidation clearance in human liver microsomes at 1 uM in presence of 2% bovine serum albumin; format: ADME
T1 sequence (P22309 whole entry): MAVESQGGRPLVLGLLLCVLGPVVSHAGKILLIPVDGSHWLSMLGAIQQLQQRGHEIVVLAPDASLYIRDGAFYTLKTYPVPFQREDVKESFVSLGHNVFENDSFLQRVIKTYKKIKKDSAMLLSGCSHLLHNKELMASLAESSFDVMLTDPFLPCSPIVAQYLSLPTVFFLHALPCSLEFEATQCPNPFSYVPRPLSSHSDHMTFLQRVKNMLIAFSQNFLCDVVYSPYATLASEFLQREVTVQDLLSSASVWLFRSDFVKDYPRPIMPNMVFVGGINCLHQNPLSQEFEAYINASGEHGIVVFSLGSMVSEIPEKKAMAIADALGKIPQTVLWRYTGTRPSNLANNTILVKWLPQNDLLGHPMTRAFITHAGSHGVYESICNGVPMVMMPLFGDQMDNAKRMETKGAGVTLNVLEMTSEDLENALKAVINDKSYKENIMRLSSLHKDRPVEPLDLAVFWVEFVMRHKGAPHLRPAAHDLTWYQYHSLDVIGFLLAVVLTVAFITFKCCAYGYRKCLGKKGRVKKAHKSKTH

[22] = target: T1, UDP-glucuronosyltransferase 1A1; experiment: Drug metabolism in human liver microsomes assessed as UGT1A1-mediated unbound intrinsic glucuronidation clearance at 1 uM after 30 to 60 mins by LC-MS/MS analysis; format: ADME
[23] = target: T1, UDP-glucuronosyltransferase 1A1; experiment: Drug metabolism in human liver microsomes assessed as UGT1A1-mediated unbound intrinsic glucuronidation clearance at 1 uM after 30 to 60 mins by LC-MS/MS analysis in presence of 2% bovine serum albumin; format: ADME
[24] = target: T1, UDP-glucuronosyltransferase 1A1; experiment: Ratio of UGT1A1-mediated unbound intrinsic glucuronidation clearance in human intestinal microsomes to UGT1A1-mediated unbound intrinsic glucuronidation clearance in human liver microsomes at 1 uM in presence of 2% bovine serum albumin; format: ADME
[25] = target: T1, UDP-glucuronosyltransferase 1A1; experiment: Ratio of UGT1A1-mediated unbound intrinsic glucuronidation clearance in human kidney microsomes to UGT1A1-mediated unbound intrinsic glucuronidation clearance in human liver microsomes at 1 uM; format: ADME
[26] = target: T1, UDP-glucuronosyltransferase 1A1; experiment: Drug metabolism in human intestinal microsomes assessed as UGT1A1-mediated unbound intrinsic glucuronidation clearance at 1 uM after 30 to 60 mins by LC-MS/MS analysis; format: ADME, Intestine
[27] = target: T1, UDP-glucuronosyltransferase 1A1; experiment: Drug metabolism in human intestinal microsomes assessed as UGT1A1-mediated unbound intrinsic glucuronidation clearance at 1 uM after 30 to 60 mins by LC-MS/MS analysis in presence of 2% bovine serum albumin; format: ADME, Intestine
Liver microsome [28] = experiment: Ratio of unbound intrinsic glucuronidation clearance in human liver microsomes in presence of 2% bovine serum albumin to unbound intrinsic glucuronidation clearance in human liver microsomes in absence of bovine serum albumin; format: ADME
Summary of the method: (§2)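 Ratios of mean scaled unbound CLint,UGT (per g tissue) between tissues, or between with and without BSA. Microsomal depletion assays at 1 μM, or 5 μM for propofol, in pH 7.1 phosphate at 37°C, read by LC-MS/MS. Kidney and liver n = 3, intestine n = 1, each in duplicate.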

[29] = Fraction unbound in human liver microsomes at 1 uM […] by LC-MS/MS analysis in presence of 2% bovine serum albumin; format: ADME
[30] = target: T1, UDP-glucuronosyltransferase 1A1; experiment: Ratio of UGT1A1-mediated unbound intrinsic glucuronidation clearance in human kidney microsomes to UGT1A1-mediated unbound intrinsic glucuronidation clearance in human intestinal microsomes at 1 uM in presence of 2% bovine serum albumin; format: ADME
[31] = target: T1, UDP-glucuronosyltransferase 1A1; experiment: Ratio of UGT1A1-mediated unbound intrinsic glucuronidation clearance in human kidney microsomes to UGT1A1-mediated unbound intrinsic glucuronidation clearance in human intestinal microsomes at 1 uM; format: ADME
[32] = target: T1, UDP-glucuronosyltransferase 1A1; experiment: Drug metabolism in human kidney microsomes assessed as UGT1A1-mediated unbound intrinsic glucuronidation clearance at 1 uM after 30 to 60 mins by LC-MS/MS analysis in presence of 2% bovine serum albumin; format: ADME
[33] = target: UDP-glucuronosyltransferase 1A1 (Homo sapiens) (UniProt P22309); experiment: Drug metabolism in human intestinal microsomes assessed as UGT1A1-mediated unbound intrinsic glucuronidation clearance at 1 uM after 30 to 60 mins by LC-MS/MS analysis in presence of 2% bovine serum albumin
Liver microsome [34] = experiment: Unbound intrinsic glucuronidation clearance in human liver microsomes at 1 uM after 30 to 60 mins by LC-MS/MS analysis in presence of UDP-glucuronosyltransferase and 2% bovine serum albumin; format: ADME
Summary of the method: (§3)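 Pooled alamethicin-activated human liver, kidney or intestinal microsomes. […] Duplicate incubations of 30–60 min, with no-cofactor controls. Parent depletion read by LC-MS/MS. k from a single-exponential fit, corrected by fu,inc.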

[35] = Unbound intrinsic glucuronidation clearance in human kidney microsomes at 1 uM after 30 to 60 mins by LC-MS/MS analysis in presence of UDP-glucuronosyltransferase and 2% bovine serum albumin; format: ADME, microsome; summary of the method: as §3
[36] = target: T1, UDP-glucuronosyltransferase 1A1; experiment: Drug metabolism in human kidney microsomes assessed as UGT1A1-mediated unbound intrinsic glucuronidation clearance at 1 uM after 30 to 60 mins by LC-MS/MS analysis; format: ADME
[37] = Ratio of unbound intrinsic glucuronidation clearance in human kidney microsomes in presence of 2% bovine serum albumin to unbound intrinsic glucuronidation clearance in human kidney microsomes in absence of bovine serum albumin; format: ADME, microsome; summary of the method: as §2
[38] = Unbound intrinsic glucuronidation clearance in human intestinal microsomes at 1 uM after 30 to 60 mins by LC-MS/MS analysis in presence of UDP-glucuronosyltransferase and 2% bovine serum albumin; format: ADME, Intestine, Microsome; summary of the method: as §3
[39] = target: T1, UDP-glucuronosyltransferase 1A1; experiment: Ratio of UGT1A1-mediated unbound intrinsic glucuronidation clearance in human intestinal microsomes to UGT1A1-mediated unbound intrinsic glucuronidation clearance in human liver microsomes at 1 uM; format: ADME

O=C(O)Cc1ccccc1Nc1c(Cl)cccc1Cl [DICLOFENAC] showed a fraction unbound at 1 µM [1] of 0.98, a CL free (Liver microsome [2]) of 1190 µL/min/mg and a clearance [3] of 4.84 mL/min/kg. For the same compound, the Drug metabolism (Liver microsome [4]) was 0.62, the Fu (Liver microsome [5]) was 0.02 and the CL free [6] was 6.95 mL/min/g. It also gave a fraction unbound at 1 µM [7] of 0.98, a CL renal [8] of 0.06 mL/min/kg and a CL free [9] of 74.9 µL/min/mg. The CL free [10] was 1.54 mL/min/g, the CL free [11] was 6.7 mL/min/g and the CL free [12] was 177 µL/min/mg. The fraction unbound at 1 µM [13] was 0.99, the Drug metabolism (Liver microsome [14]) was 0.65 and the CL free [15] was 30.5 mL/min/g. The CL free [16] was 325 µL/min/mg, the CL free [17] was 543 µL/min/mg and the CL free [18] was 2.27 mL/min/g. It also gave a CL free [19] of 47.4 mL/min/g and a CL free (Liver microsome [20]) of 761 µL/min/mg.

With O=C1[C@H](CC[C@H](O)c2ccc(F)cc2)[C@@H](c2ccc(O)cc2)N1c1ccc(F)cc1 [EZETIMIBE] the Ratio [21] was 0.031, the CL free [22] was 117 mL/min/g and the fraction unbound at 1 µM [1] was 0.18. The CL free [23] was 207 mL/min/g, the Ratio [24] was 0.115 and the Ratio [25] was 0.032. For the same compound, the CL free [26] was 8.61 mL/min/g, the CL free [27] was 23.8 mL/min/g and the fraction unbound at 1 µM [7] was 0.3. It also gave a CL free [9] of 418 µL/min/mg, a Ratio (Liver microsome [28]) of 1.8 and a CL free [12] of 295 µL/min/mg. The fraction unbound at 1 µM [13] was 0.18, the fraction unbound at 1 µM [29] was 0.05 and the Ratio [30] was 0.266. It also gave a Ratio [31] of 0.439, a CL free [32] of 6.34 mL/min/g and a CL free [33] of 23.8 mL/min/g. For the same compound, the CL free (Liver microsome [34]) was 5180 µL/min/mg, the CL free [35] was 495 µL/min/mg and the CL free [36] was 3.78 mL/min/g. It also gave a Ratio [37] of 1.7, a CL free [38] of 1160 µL/min/mg and a Ratio [39] of 0.073. It also gave a CL free (Liver microsome [20]) of 2930 µL/min/mg.
